Here are results for 5 compounds from ChEMBL document CHEMBL2176904, “Nonpeptidic lysosomal modulators derived from z-phe-ala-diazomethylketone for treating protein accumulation diseases” (ACS Med Chem Lett, 2012).

Activity calls are given as the source filed them. The calls are words filed in the database; no cut-off is given here.

Assay [1] deals with Hippocampus. Kind of assay: Up-regulation of cathepsin-D level in lysosome of rat hippocampal slice cultures at 0.3 to 1 uM after 4 days by immunoblot analysis. The format is functional, tissue-based. Put shortly: (§1)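 Organotypic hippocampal slice cultures from rat were treated daily with compound or vehicle. Cathepsin immunoreactivity was measured by immunoblot image analysis and reported as mean IOD ± SEM. Where stated, brefeldin A was co-present.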

In assay [2] the test system is Hippocampus. Kind of assay: Up-regulation of cathepsin-B level in lysosome of rat hippocampal slice cultures at 0.3 to 1 uM after 4 days by immunoblot analysis. Format: functional, tissue-based. Put shortly:
as §1

Assay [3] concerns the target T1, Cathepsin B (Homo sapiens, UniProt P07858). As to the kind of experiment: Inhibition of cathepsin-B using Z-Arg-Arg AMC as substrate by fluorescence assay relative to control. To be noted: concentration not given here. Put shortly: (§2)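 Z-Arg-Arg AMC as fluorogenic substrate, compounds titrated. Mean fluorescence units ± SEM were normalized to percent of control. Percent inhibition and IC50 range were fitted by nonlinear regression with one-site competition equations. Untreated control activity was compared with the highest compound concentration by unpaired t test.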

Assay [4] addresses T1, Cathepsin B. Kind of assay: Inhibition of cathepsin-B using Z-Arg-Arg AMC as substrate by fluorescence assay. Put shortly:
as §2

Assay [5] relates to Hippocampus. Kind of assay: Up-regulation of cathepsin-B level in lysosome of rat hippocampal slice cultures at 20 uM after 4 days by immunoblot analysis. To be noted: 10 uM, in the assay text read “10 uM” for “20 uM”. Format: functional, tissue-based.
The test system of assay [6] is Hippocampus. Kind of assay: Up-regulation of cathepsin-D level in lysosome of rat hippocampal slice cultures at 10 uM after 4 days by immunoblot analysis relative to PADK.
Assay [7] concerns Hippocampus. As to the kind of experiment: Up-regulation of cathepsin-B level in lysosome of rat hippocampal slice cultures at 10 uM after 4 days by immunoblot analysis relative to PADK.
Assay [8] concerns Hippocampus. Kind of assay: Up-regulation of cathepsin-D level in lysosome of rat hippocampal slice cultures at 3 to 10 uM after 4 days by immunoblot analysis in presence of brefeldin-A. Format: functional, tissue-based. Put shortly:
as §1

Assay [9] deals with Hippocampus. Kind of assay: Up-regulation of cathepsin-B level in lysosome of rat hippocampal slice cultures at 3 to 10 uM after 4 days by immunoblot analysis in presence of brefeldin-A. The format is functional, tissue-based. Put shortly: as §1
For assay [10], the system named is Hippocampus. As to the kind of experiment: Up-regulation of cathepsin-D level in lysosome of rat hippocampal slice cultures at 3 to 10 uM after 4 days by immunoblot analysis. Format: functional, tissue-based. Put shortly:
as §1

Assay [11] relates to Hippocampus. Kind of assay: Up-regulation of cathepsin-B level in lysosome of rat hippocampal slice cultures at 3 to 10 uM after 4 days by immunoblot analysis. The format is functional, tissue-based. Put shortly: as §1
In assay [12] the test system is Mus musculus. Kind of assay: Reduction of 8 to 10-kDa oligomeric amyloid beta species in APPSwInd transgenic mouse 20Lms/2J hippocampal homogenates at 25 mg/kg, ip qd for 9 days relative to wild type mouse. On the set-up: dose 25 mg/kg. To be noted: Hippocampus. The format is functional, organism-based.
Assay [13] relates to Mus musculus. As to the kind of experiment: Increase of active form of cathepsin-B level in APPSwInd transgenic mouse 20Lms/2J hippocampal homogenates at 25 mg/kg, ip qd for 9 days relative to wild type mouse. The settings on record: Hippocampus. On the set-up: dose 25 mg/kg. Format: functional, organism-based.
For assay [14], the system named is Mus musculus. Kind of assay: Inhibition of postsynaptic loss of GluR1 protein level in APPSwInd transgenic mouse 20Lms/2J hippocampal homogenates at 25 mg/kg, ip qd for 9 days relative to wild type mouse. The format is functional, organism-based. On the set-up: dose 25 mg/kg. The settings on record: Hippocampus.
In assay [15] the test system is Mus musculus. Kind of assay: Inhibition of presynaptic loss of amphiphysin-I protein level in APPSwInd transgenic mouse 20Lms/2J hippocampal homogenates at 25 mg/kg, ip qd for 9 days relative to wild type mouse. The settings on record: Hippocampus.

Consider `CCCNC(=O)[C@H]1O[C@@H]1C(=O)N[C@H](C(=O)N1CCC[C@H]1C(=O)OC)[C@@H](C)CC`, for which the outcome in the assay with Hippocampus [1] and with Hippocampus [2] was inactive. On Cathepsin B [3], this compound had an inhibition of 100%. For the same compound, half-maximal inhibition against Cathepsin B [4] (IC50) was put at 0.08 µM.
As for `[N-]=[N+]=CC(=O)N(Cc1ccccc1)C[C@@H](O)[C@H](Cc1ccccc1)NC(=O)OCc1ccccc1`, the result with Hippocampus [5] was Active. At Cathepsin B [3], this compound registered an inhibition of 13%. Further, the “fold change (FC)” value in the assay with Hippocampus [6] and in the assay on Hippocampus [7] was 2 each time.
Consider `C[C@H](NC(=O)[C@H](Cc1ccccc1)NC(=O)OCc1ccccc1)C(=O)C=[N+]=[N-]`, for which the result in the assay with Hippocampus [8] and with Hippocampus [9] was inactive. Also, the result with Hippocampus [10] and with Hippocampus [11] was Active. On Cathepsin B [3], the inhibition stood at 100%. The same compound displayed a half-inhibitory concentration (IC50) against Cathepsin B [4] of 9.4 µM.
For the compound `CC(=O)N(Cc1ccccc1)C[C@@H](O)[C@H](Cc1ccccc1)NC(=O)OCc1ccccc1`, the outcome with Mus musculus [12], with Mus musculus [13] and in the assay with Hippocampus [5] was Active. Besides, the inhibition result in the assay on Mus musculus [14] and with Mus musculus [15] was “Active” each time. Moreover, on Cathepsin B [3], the inhibition came out at 8%. Moreover, the IC50 on Cathepsin B [4] is greater than 100 µM.
Take `N#[N+][CH-]C(=O)N(Cc1ccccc1)C[C@@H](O)[C@H](Cc1ccccc1)NC(=O)OCc1ccccc1`: the IC50 at Cathepsin B [4] amounted to 2 µM.
